According to article PMC8484140 (Targeted Oncology, 2021):
“Also recorded” adds a separate entry of the source.

Legend:
[1] = test system: estrogen receptor-positive advanced breast cancer; conditions: entinostat plus exemestane; prolonged from 19.8; cited from earlier work
[2] = test system: HR+/HER2− advanced breast cancer; test: Efficacy by RECIST 1.1, additional 21 patients; assay type: in vivo, human
Summary of the method: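 Additional cohort of 21 postmenopausal women aged ≤65 years. All had ER- and/or PR-positive (>1%) disease, ECOG 0–1 and progression after letrozole/anastrozole, with no prior HDAC inhibitor. […] Response was assessed by RECIST 1.1, with CR/PR confirmed at least 4 weeks after the initial response.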

[3] = Plasma pharmacokinetics of entinostat; assay type: in vivo, human
[4] = Safety evaluation; assay type: in vivo, human
[5] = female, human, plasma, po, 3 mg
[6] = female, human, plasma, po, 3 mg/week
[7] = female, human, plasma, po, 5 mg
[8] = female, human, plasma, po, 5 mg/week
[9] = female, human, plasma, po, 7 mg
[10] = female, human, plasma, po, 7 mg/week
[11] = Stage II, 3 mg/week + exemestane 25 mg/day, n=2
[12] = Stage II, 5 mg/week + exemestane 25 mg/day, n=14

For `Nc1ccccc1NC(=O)c1ccc(CNC(=O)OCc2cccnc2)cc1` [Entinostat], the “Overall survival (OS)” value [1] is given as 28.1 months, the “ORR (CR+PR)” value ([2]; 21 patients, entinostat 5 mg + exemestane 25 mg, 95% CI: 1.17–30.38) is given as 9.52% and the “Clinical benefit rate (CBR, CR+PR+SD over 24 weeks)” value ([2]; 21 patients, entinostat 5 mg + exemestane 25 mg, 95% CI: 21.82–65.98) is given as 42.86%. For the same compound, the Median progression-free survival ([2]; additional 21 patients, entinostat 5 mg/week + exemestane 25 mg/day) was 9.41 months, the “Dose dependence of exposure (Cmax, AUC)” value ([3]; 3–7 mg) was “increased dose proportionally; also recorded: linear relationship between AUC0-168 and entinostat dose” and the Tmax ([3]; Day 22, 5 mg/week oral, N=12, median (Min., Max.)) was 0.50 (0.25, 8.00) h. The Tmax ([3]; female, human, plasma, oral) was about 0.5 h, the half-life ([3]; female, human, plasma, oral) was 38.3 to 65.3 h and the AUC(0-inf) [3, 5] was 572 ± 122 ng·h/mL. It also gave a Cmax [3, 5] of 49.2 ± 8.38 ng/mL, a half-life [3, 5] of 38.3 h and an AUC(0-inf) [3, 6] of 609 ± 44.3 ng·h/mL. The Cmax [3, 6] was 55.7 ± 38.2 ng/mL, the Tmax [3, 6] was 0.47 h and the half-life [3, 6] was 65.3 h. For the same compound, the AUC(0-inf) [3, 7] was 1070 ± 364 ng·h/mL, the Cmax [3, 7] was 101 ± 62.1 ng/mL and the half-life [3, 7] was 51.7 h. For the same compound, the AUC(0-inf) [3, 8] was 1310 ± 349 ng·h/mL, the Cmax [3, 8] was 107 ± 63.2 ng/mL and the half-life [3, 8] was 61.9 h. The AUC(0-inf) [3, 9] was 1380 ± 206 ng·h/mL, the Cmax [3, 9] was 154 ± 39.2 ng/mL and the Tmax [3, 9] was 0.55 h. For the same compound, the half-life [3, 9] was 48.1 h, the AUC(0-inf) [3, 10] was 1650 ± 452 ng·h/mL and the Cmax [3, 10] was 122 ± 76.1 ng/mL. For the same compound, the half-life [3, 10] was 56.2 h, the “Tolerability of entinostat in combination with exemestane” value ([4]; Chinese patients) was “well tolerated” and the “AKP elevation, entinostat-related AE of all grades” value [4, 11] was 0 No. (%). For the same compound, the “ALT elevation, entinostat-related AE of all grades” value [4, 11] was 0 No. (%), the “AST elevation, entinostat-related AE of all grades” value [4, 11] was 0 No. (%) and the “Abdominal pain, entinostat-related AE of all grades” value [4, 11] was 0 No. (%). The “Anemia, entinostat-related AE of all grades” value [4, 11] was 0 No. (%), the “Back pain, entinostat-related AE of all grades” value [4, 11] was 0 No. (%) and the “Chest pain, entinostat-related AE of all grades” value [4, 11] was 0 No. (%). For the same compound, the “Creatine increase, entinostat-related AE of all grades” value [4, 11] was 0 No. (%), the “Creatinine phosphokinase increase, entinostat-related AE of all grades” value [4, 11] was 0 No. (%) and the “Debilitation, entinostat-related AE of all grades” value [4, 11] was 0 No. (%). The “Diarrhea, entinostat-related AE of all grades” value [4, 11] was 0 No. (%), the “Fatigue, entinostat-related AE of all grades” value [4, 11] was 0 No. (%) and the “Flatulence, entinostat-related AE of all grades” value [4, 11] was 0 No. (%). For the same compound, the “Headache, entinostat-related AE of all grades” value [4, 11] was 0 No. (%), the “Hypoalbuminemia, entinostat-related AE of all grades” value [4, 11] was 0 No. (%) and the “Hypocalcemia, entinostat-related AE of all grades” value [4, 11] was 0 No. (%). The “Hypokalemia, entinostat-related AE of all grades” value [4, 11] was 0 No. (%), the “Hypoproteinemia, entinostat-related AE of all grades” value [4, 11] was 0 No. (%) and the “LDH increase, entinostat-related AE of all grades” value [4, 11] was 0 No. (%). For the same compound, the “Leukopenia, entinostat-related AE of all grades” value [4, 11] was 0 No. (%), the “Limb pain, entinostat-related AE of all grades” value [4, 11] was 0 No. (%) and the “Nausea, entinostat-related AE of all grades” value [4, 11] was 0 No. (%). The “Neutropenia, entinostat-related AE of all grades” value [4, 11] was 2 (100) No. (%), the “Palpitation, entinostat-related AE of all grades” value [4, 11] was 0 No. (%) and the “Serum Ca^2+ decrease, entinostat-related AE of all grades” value [4, 11] was 0 No. (%). The “Serum Na+ decrease, entinostat-related AE of all grades” value [4, 11] was 0 No. (%), the “Serum albumin decrease, entinostat-related AE of all grades” value [4, 11] was 0 No. (%) and the “Serum phosphate decrease, entinostat-related AE of all grades” value [4, 11] was 0 No. (%). For the same compound, the “Serum urea increase, entinostat-related AE of all grades” value [4, 11] was 0 No. (%), the “Thrombocytopenia, entinostat-related AE of all grades” value [4, 11] was 0 No. (%) and the “Γ-GT elevation, entinostat-related AE of all grades” value [4, 11] was 0 No. (%). For the same compound, the “α-HBDH elevation, entinostat-related AE of all grades” value [4, 11] was 0 No. (%), the “Grade 3 AE” value ([4]; Stage II, 3 mg/week group + exemestane) was “no grade 3 AE occurred” and the “CTCAE grade 3 arrhythmia requiring medical care” value ([4]; Stage II, 5 mg entinostat group, 1/14) was 7.1%. For the same compound, the “AKP elevation, entinostat-related AE of all grades” value [4, 12] was 4 (28.6) No. (%), the “ALT elevation, entinostat-related AE of all grades” value [4, 12] was 0 No. (%) and the “AST elevation, entinostat-related AE of all grades” value [4, 12] was 2 (14.3) No. (%). The “Abdominal pain, entinostat-related AE of all grades” value [4, 12] was 0 No. (%), the “Anemia, entinostat-related AE of all grades” value [4, 12] was 5 (35.7) No. (%) and the “Back pain, entinostat-related AE of all grades” value [4, 12] was 0 No. (%). For the same compound, the “Chest pain, entinostat-related AE of all grades” value [4, 12] was 0 No. (%), the “Creatine increase, entinostat-related AE of all grades” value [4, 12] was 4 (28.6) No. (%) and the “Creatinine phosphokinase increase, entinostat-related AE of all grades” value [4, 12] was 6 (42.9) No. (%). For the same compound, the “Debilitation, entinostat-related AE of all grades” value [4, 12] was 0 No. (%), the “Diarrhea, entinostat-related AE of all grades” value [4, 12] was 3 (21.4) No. (%) and the “Fatigue, entinostat-related AE of all grades” value [4, 12] was 0 No. (%). The “Flatulence, entinostat-related AE of all grades” value [4, 12] was 0 No. (%), the “Headache, entinostat-related AE of all grades” value [4, 12] was 0 No. (%) and the “Hypoalbuminemia, entinostat-related AE of all grades” value [4, 12] was 3 (21.4) No. (%). The “Hypocalcemia, entinostat-related AE of all grades” value [4, 12] was 2 (14.3) No. (%), the “Hypokalemia, entinostat-related AE of all grades” value [4, 12] was 2 (14.3) No. (%) and the “Hypoproteinemia, entinostat-related AE of all grades” value [4, 12] was 3 (21.4) No. (%). For the same compound, the “LDH increase, entinostat-related AE of all grades” value [4, 12] was 2 (14.3) No. (%), the “Leukopenia, entinostat-related AE of all grades” value [4, 12] was 10 (71.4) No. (%) and the “Limb pain, entinostat-related AE of all grades” value [4, 12] was 2 (14.3) No. (%). For the same compound, the “Nausea, entinostat-related AE of all grades” value [4, 12] was 0 No. (%), the “Neutropenia, entinostat-related AE of all grades” value [4, 12] was 10 (71.4) No. (%) and the “Palpitation, entinostat-related AE of all grades” value [4, 12] was 0 No. (%). For the same compound, the “Serum Ca^2+ decrease, entinostat-related AE of all grades” value [4, 12] was 2 (14.3) No. (%), the “Serum Na+ decrease, entinostat-related AE of all grades” value [4, 12] was 2 (14.3) No. (%) and the “Serum albumin decrease, entinostat-related AE of all grades” value [4, 12] was 2 (14.3) No. (%). The “Serum phosphate decrease, entinostat-related AE of all grades” value [4, 12] was 7 (50) No. (%), the “Serum urea increase, entinostat-related AE of all grades” value [4, 12] was 2 (14.3) No. (%) and the “Thrombocytopenia, entinostat-related AE of all grades” value [4, 12] was 6 (42.9) No. (%). For the same compound, the “Γ-GT elevation, entinostat-related AE of all grades” value [4, 12] was 3 (21.4) No. (%), the “α-HBDH elevation, entinostat-related AE of all grades” value [4, 12] was 2 (14.3) No. (%) and the “Number of CTCAE grade ≥ 3 AEs” value ([4]; Stage II, 5 mg/week group + exemestane) was 38.
